Active and inactive are the calls of the source.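 The calls were made as follows, unless noted: active = calcium signal ratio cut to more than 3 SD under the fully stimulated control mean yet still positive, in both repeats and the primary screen; inactive = the rest.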
molecular target: Short transient receptor potential channel 4 (Mus musculus) (UniProt Q9QUQ5); assay: blockers of DAMGO-evoked TRPC4 calcium flux – cell-based, Fluo4, HEK293 TRPC4beta/mu-opioid, confirmation (AID 2636;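 active = calcium signal cut by more than 3 SD below the full-agonist control yet still positive, in both repeats and the earlier primary screen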); conditions: at 10 µM; stronger effect = higher value
Outline: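 Test system: HEK293 stable line with TRPC4beta plus mu-opioid receptor; Probe or stimulus: DAMGO, mu-opioid agonist, submaximal dose then maximally activating dose; Timing: dye 45 min at room temperature, compound 110 s, submaximal DAMGO 110 s; Technique: kinetic fluorescence of Fluo4 calcium-sensitive dye, calcium influx; Replication: duplicates per compound.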

Short transient receptor potential channel 4 (Mus musculus), sequence (Q9QUQ5 whole entry, looked up): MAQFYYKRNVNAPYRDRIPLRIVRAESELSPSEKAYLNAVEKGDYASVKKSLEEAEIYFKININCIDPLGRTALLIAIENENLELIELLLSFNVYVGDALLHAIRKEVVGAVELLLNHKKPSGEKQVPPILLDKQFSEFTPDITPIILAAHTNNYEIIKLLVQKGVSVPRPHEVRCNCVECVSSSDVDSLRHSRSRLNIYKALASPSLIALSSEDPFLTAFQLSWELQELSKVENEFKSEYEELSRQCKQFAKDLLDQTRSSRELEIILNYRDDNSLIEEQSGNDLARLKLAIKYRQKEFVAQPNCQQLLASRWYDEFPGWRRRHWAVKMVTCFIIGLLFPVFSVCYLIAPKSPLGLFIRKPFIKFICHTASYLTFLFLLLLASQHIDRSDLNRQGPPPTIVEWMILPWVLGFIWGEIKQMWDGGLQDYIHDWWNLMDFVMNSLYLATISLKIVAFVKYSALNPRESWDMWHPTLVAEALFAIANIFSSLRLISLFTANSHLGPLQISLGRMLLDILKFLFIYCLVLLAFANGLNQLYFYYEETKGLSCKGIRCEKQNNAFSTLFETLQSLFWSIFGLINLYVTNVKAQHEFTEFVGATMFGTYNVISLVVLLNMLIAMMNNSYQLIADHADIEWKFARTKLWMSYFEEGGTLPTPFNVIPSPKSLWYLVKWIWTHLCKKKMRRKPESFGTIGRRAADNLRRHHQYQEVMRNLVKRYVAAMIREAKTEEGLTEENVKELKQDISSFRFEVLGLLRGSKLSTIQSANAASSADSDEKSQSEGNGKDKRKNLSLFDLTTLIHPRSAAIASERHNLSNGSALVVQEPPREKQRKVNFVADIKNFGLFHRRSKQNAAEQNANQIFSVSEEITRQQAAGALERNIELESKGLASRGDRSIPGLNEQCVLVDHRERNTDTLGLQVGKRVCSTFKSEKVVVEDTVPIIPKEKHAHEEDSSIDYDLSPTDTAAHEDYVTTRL

Compound	inhibition	outcome
COc1ccc(CN2CCN(Cc3ccccc3F)CC2)c(OC)c1	89% (active)	–
C/C(N)=C(/C#N)C(=O)COC(=O)CC12CC3CC(CC(C3)C1)C2	83% (active)	–
CCCCC[n+]1cccc2c3ccccc3ccc21	93% (active)	–
COc1ccc(OC)c(Nc2cc(-c3ccccc3)nc(N)n2)c1	100% (active)	–
CCC1CCCCN1Cc1nc2c(c(=O)n(C)c(=O)n2C)n1Cc1ccccc1 (stereo not given)	74% (active)	–
CCOC(=O)C1CCN(C2CCN(C(=O)c3oc4c(C)c(C)ccc4c3C)CC2)CC1	95% (active)	–
O=[N+]([O-])c1cccc(-c2nnc(C3CC3)o2)c1	68% (active)	–
CCOc1c(Cl)cc(CNCC(O)c2ccccc2)cc1OC (stereo not given)	86% (active)	–
O=C(c1cccc(C(=O)N2CCN(c3ccccc3)CC2)c1)N1CCN(c2ccccc2)CC1	92% (active)	–
Cc1ccn2c(-c3csc(NCc4ccco4)n3)c(C)nc2c1	96% (active)	–
COc1ccc(Nc2nc(N)c3ccccc3n2)c(OC)c1	93% (active)	–
CCc1c(C(=O)N2CCCN(C)CC2)csc1C	63% (active)	–
COc1ccc(C)cc1N(C(=O)c1snc(C(N)=O)c1N)C(C(=O)NC1CCCC1)c1ccc(F)cc1 (stereo not given)	91% (active)	–
CC(C)(c1ccccc1)c1ccc(OCCCNCCO)cc1	79% (active)	–
Cc1ccc(-n2nc(-c3cccs3)cc2C(=O)NCC2CCCO2)c(C)c1 (stereo not given)	79% (active)	–
CC(C)CCN1CCN(Cc2ccsc2)CC1CCO (stereo not given)	90% (active)	–
CN(CC1CCCN(CCc2cccc(C(F)(F)F)c2)C1)C(=O)c1cc2ccccc2o1 (stereo not given)	85% (active)	–
Oc1ccc(CN2CCc3ccccc3C2)c2cccnc12	97% (active)	–
COc1ccc(C2C(C(C)=O)=C(O)C(=O)N2c2ccc(Br)cc2)cc1 (stereo not given)	84% (active)	–
CCOC(=O)c1c(N)sc(C(O)(C(F)(F)F)C(F)(F)F)c1-c1ccccc1	66% (active)	–

Compound	inhibition	outcome
CC1CCCN(CCCN2C(=O)C3C(C(=O)Nc4ccc(Cl)cc4)C4C=CC3(O4)C2C(=O)NC2CCCCC2)C1 (stereo not given)	97% (active)	–
O=C(C[n+]1cccc(CNC(=O)c2ccc(OC(F)F)cc2)c1)Nc1ccc(SC(F)F)cc1	94% (active)	–
Cc1ncsc1CCOC(=O)c1cccc([N+](=O)[O-])c1	83% (active)	–
CC#CC[N+](C)(C)CCCCCCCCCCCC	97% (active)	–
Cc1cc(OCc2cc(C(=O)NCCN3CCCCC3CO)no2)cc(C)c1Cl (stereo not given)	93% (active)	–
Cc1cc(N2CCC(C)CC2)nc2cccc(O)c12	95% (active)	–
Fc1ccccc1COc1ccc(Br)cc1CNCC1CCCO1 (stereo not given)	91% (active)	–
Cn1cc(CNCC2CCCO2)c(-c2ccc(Oc3ccccc3)cc2)n1 (stereo not given)	92% (active)	–
COc1cccc(C2=NN(C(=O)c3ccco3)C(c3ccco3)C2)c1 (stereo not given)	71% (active)	–
O=C(COC(=O)Cn1cnc2ccccc2c1=O)Nc1ccccc1Sc1ccc(Cl)cc1	62% (active)	–
NC(=O)c1nsc(C(=O)N(Cc2ccccc2Cl)C(C(=O)NCC2CCCO2)c2ccc(O)cc2)c1N (stereo not given)	90% (active)	–
O=C(NC1CCCCC1)N1CCN(C(c2ccccc2)c2ccccc2)CC1	–	inactive
Cc1ccc(NC(=S)N(CCCN(C)C)Cc2cc3cc4c(cc3[nH]c2=O)OCO4)c(C)c1	96% (active)	–
CCCC[n+]1c2ccccc2cc2ccccc21	87% (active)	–
CC(C)(C)CC(C)(C)NCC(O)COc1ccc2c(c1)CCC2 (stereo not given)	100% (active)	–
CCOc1ccc(Cl)cc1/C=N/O	86% (active)	–
O=C(C[n+]1cc(-c2ccc(Cl)c(Cl)c2)n2c1CCC2)N1c2ccccc2Sc2ccccc21	75% (active)	–
CC1CCc2c(sc3ncnc(SCC(=O)Nc4ccc(C(=O)O)cc4)c23)C1 (stereo not given)	88% (active)	–
NS(=O)(=O)c1ccc(Nc2nc(-c3ccc(O)cc3O)cs2)cc1	98% (active)	–
CCCn1c(NC(=O)c2ccc(Cl)c(S(=O)(=O)N3CCCC3)c2)nc2ccccc21	69% (active)	–

molecular target: Short transient receptor potential channel 4 (Mus musculus) (UniProt Q9QUQ5); assay: blockers of DAMGO-evoked TRPC4 calcium flux – cell-based, second round, Fluo4, HEK293 TRPC4beta/mu-opioid, 1 µM, confirmation (AID 2637); conditions: at 1 µM; stronger effect = higher value;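 as to inhibition: percent of integrated ratio relative to wells lacking test compound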
Outline: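 Also added: sequential submaximal then maximal DAMGO stimulation; system: TRPC4beta/mu-opioid receptor HEK293 cells; compound: one dose, 1 µM final; signal: kinetic Fluo4 Ca2+ fluorescence reading; benchmarks: ECmax and compound-free wells; repeats: two replicates; times: Fluo4 loading 45 min at room temperature, compound 110 s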

Compound	outcome	inhibition
COc1ccc(CN2CCN(Cc3ccccc3F)CC2)c(OC)c1	inactive	–
C/C(N)=C(/C#N)C(=O)COC(=O)CC12CC3CC(CC(C3)C1)C2	inactive	–
CCCCC[n+]1cccc2c3ccccc3ccc21	inactive	–
COc1ccc(OC)c(Nc2cc(-c3ccccc3)nc(N)n2)c1	–	49% (active)
CCC1CCCCN1Cc1nc2c(c(=O)n(C)c(=O)n2C)n1Cc1ccccc1 (stereo not given)	inactive	–
CCOC(=O)C1CCN(C2CCN(C(=O)c3oc4c(C)c(C)ccc4c3C)CC2)CC1	inactive	–
O=[N+]([O-])c1cccc(-c2nnc(C3CC3)o2)c1	–	38% (active)
CCOc1c(Cl)cc(CNCC(O)c2ccccc2)cc1OC (stereo not given)	inactive	–
O=C(c1cccc(C(=O)N2CCN(c3ccccc3)CC2)c1)N1CCN(c2ccccc2)CC1	–	46% (active)
Cc1ccn2c(-c3csc(NCc4ccco4)n3)c(C)nc2c1	inactive	–
COc1ccc(Nc2nc(N)c3ccccc3n2)c(OC)c1	inactive	–
CCc1c(C(=O)N2CCCN(C)CC2)csc1C	–	44% (active)
COc1ccc(C)cc1N(C(=O)c1snc(C(N)=O)c1N)C(C(=O)NC1CCCC1)c1ccc(F)cc1 (stereo not given)	–	67% (active)
CC(C)(c1ccccc1)c1ccc(OCCCNCCO)cc1	inactive	–
Cc1ccc(-n2nc(-c3cccs3)cc2C(=O)NCC2CCCO2)c(C)c1 (stereo not given)	inactive	–
CC(C)CCN1CCN(Cc2ccsc2)CC1CCO (stereo not given)	–	45% (active)
CN(CC1CCCN(CCc2cccc(C(F)(F)F)c2)C1)C(=O)c1cc2ccccc2o1 (stereo not given)	inactive	–
Oc1ccc(CN2CCc3ccccc3C2)c2cccnc12	–	45% (active)
COc1ccc(C2C(C(C)=O)=C(O)C(=O)N2c2ccc(Br)cc2)cc1 (stereo not given)	–	62% (active)
CCOC(=O)c1c(N)sc(C(O)(C(F)(F)F)C(F)(F)F)c1-c1ccccc1	inactive	–

Compound	outcome	inhibition
CC1CCCN(CCCN2C(=O)C3C(C(=O)Nc4ccc(Cl)cc4)C4C=CC3(O4)C2C(=O)NC2CCCCC2)C1 (stereo not given)	–	63% (active)
O=C(C[n+]1cccc(CNC(=O)c2ccc(OC(F)F)cc2)c1)Nc1ccc(SC(F)F)cc1	inactive	–
Cc1ncsc1CCOC(=O)c1cccc([N+](=O)[O-])c1	–	49% (active)
CC#CC[N+](C)(C)CCCCCCCCCCCC	–	55% (active)
Cc1cc(OCc2cc(C(=O)NCCN3CCCCC3CO)no2)cc(C)c1Cl (stereo not given)	inactive	–
Cc1cc(N2CCC(C)CC2)nc2cccc(O)c12	–	83% (active)
Fc1ccccc1COc1ccc(Br)cc1CNCC1CCCO1 (stereo not given)	–	42% (active)
Cn1cc(CNCC2CCCO2)c(-c2ccc(Oc3ccccc3)cc2)n1 (stereo not given)	inactive	–
COc1cccc(C2=NN(C(=O)c3ccco3)C(c3ccco3)C2)c1 (stereo not given)	inactive	–
O=C(COC(=O)Cn1cnc2ccccc2c1=O)Nc1ccccc1Sc1ccc(Cl)cc1	–	43% (active)
NC(=O)c1nsc(C(=O)N(Cc2ccccc2Cl)C(C(=O)NCC2CCCO2)c2ccc(O)cc2)c1N (stereo not given)	inactive	–
O=C(NC1CCCCC1)N1CCN(C(c2ccccc2)c2ccccc2)CC1	inactive	–
Cc1ccc(NC(=S)N(CCCN(C)C)Cc2cc3cc4c(cc3[nH]c2=O)OCO4)c(C)c1	–	70% (active)
CCCC[n+]1c2ccccc2cc2ccccc21	–	54% (active)
CC(C)(C)CC(C)(C)NCC(O)COc1ccc2c(c1)CCC2 (stereo not given)	inactive	–
CCOc1ccc(Cl)cc1/C=N/O	inactive	–
O=C(C[n+]1cc(-c2ccc(Cl)c(Cl)c2)n2c1CCC2)N1c2ccccc2Sc2ccccc21	inactive	–
CC1CCc2c(sc3ncnc(SCC(=O)Nc4ccc(C(=O)O)cc4)c23)C1 (stereo not given)	–	45% (active)
NS(=O)(=O)c1ccc(Nc2nc(-c3ccc(O)cc3O)cs2)cc1	–	47% (active)
CCCn1c(NC(=O)c2ccc(Cl)c(S(=O)(=O)N3CCCC3)c2)nc2ccccc21	inactive	–

— PubChem BioAssay
